{"source": "paper PMC4439361", "about": "(Current drug discovery technologies, 2015)", "key": {"[1]": {"tested_on": "cytoplasmic protein synthesis in wheat germ extracts", "settings": "wheat germ extract; at 30 μM; cited from earlier work"}, "[2]": {"molecular_target": "P. aeruginosa PheRS (Pseudomonas aeruginosa, UniProt Q9I0A3)", "sequence (Q9I0A4 whole entry)": "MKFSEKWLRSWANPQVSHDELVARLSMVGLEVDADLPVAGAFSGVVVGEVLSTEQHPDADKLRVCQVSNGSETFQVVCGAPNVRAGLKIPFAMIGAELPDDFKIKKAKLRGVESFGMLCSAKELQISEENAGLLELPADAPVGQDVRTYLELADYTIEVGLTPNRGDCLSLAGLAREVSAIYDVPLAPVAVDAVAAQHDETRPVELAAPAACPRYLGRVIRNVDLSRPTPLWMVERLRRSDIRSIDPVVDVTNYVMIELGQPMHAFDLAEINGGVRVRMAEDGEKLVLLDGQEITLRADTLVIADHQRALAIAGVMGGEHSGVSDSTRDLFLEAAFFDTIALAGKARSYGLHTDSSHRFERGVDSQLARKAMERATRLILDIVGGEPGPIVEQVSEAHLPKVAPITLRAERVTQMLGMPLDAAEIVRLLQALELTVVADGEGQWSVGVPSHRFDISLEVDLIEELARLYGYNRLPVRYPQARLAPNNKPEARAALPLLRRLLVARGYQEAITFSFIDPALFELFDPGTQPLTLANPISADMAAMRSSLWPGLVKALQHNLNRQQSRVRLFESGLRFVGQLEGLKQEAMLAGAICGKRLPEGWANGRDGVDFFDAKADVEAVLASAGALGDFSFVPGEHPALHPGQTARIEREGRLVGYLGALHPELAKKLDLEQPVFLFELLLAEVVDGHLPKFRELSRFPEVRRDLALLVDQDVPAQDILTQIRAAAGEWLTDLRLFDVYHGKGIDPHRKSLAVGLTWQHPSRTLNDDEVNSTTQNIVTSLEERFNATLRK", "sequence (Q9I0A3 whole entry)": "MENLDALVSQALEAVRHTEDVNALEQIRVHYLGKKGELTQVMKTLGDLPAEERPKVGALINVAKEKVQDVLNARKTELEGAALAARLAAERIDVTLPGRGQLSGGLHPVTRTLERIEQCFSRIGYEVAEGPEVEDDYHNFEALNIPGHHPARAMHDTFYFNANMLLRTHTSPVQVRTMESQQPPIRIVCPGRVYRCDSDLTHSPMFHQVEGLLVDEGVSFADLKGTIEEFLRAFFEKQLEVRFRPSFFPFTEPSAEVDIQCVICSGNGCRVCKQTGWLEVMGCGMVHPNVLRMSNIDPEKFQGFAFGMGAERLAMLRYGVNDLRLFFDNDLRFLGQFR", "assay": "tRNA aminoacylation assay in SPA format, P. aeruginosa PheRS", "format": "biochemical"}, "[3]": {"molecular_target": "S. pneumoniae PheRS (Streptococcus pneumoniae serotype 2, UniProt Q04LU1)", "sequence (Q04LU1 whole entry)": "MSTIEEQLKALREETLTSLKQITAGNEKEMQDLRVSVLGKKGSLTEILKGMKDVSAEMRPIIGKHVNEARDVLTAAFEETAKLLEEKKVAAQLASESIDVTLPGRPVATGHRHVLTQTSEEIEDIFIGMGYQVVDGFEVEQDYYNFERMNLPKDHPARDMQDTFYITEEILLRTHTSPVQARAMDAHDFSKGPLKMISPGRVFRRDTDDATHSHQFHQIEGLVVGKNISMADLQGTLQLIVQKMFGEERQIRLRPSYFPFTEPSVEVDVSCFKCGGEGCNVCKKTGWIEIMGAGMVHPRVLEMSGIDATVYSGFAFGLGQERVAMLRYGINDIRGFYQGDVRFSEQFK", "assay": "tRNA aminoacylation assay in SPA format, S. pneumoniae PheRS", "format": "biochemical"}, "[4]": {"tested_on": "cytoplasmic protein synthesis in wheat germ extracts", "assay": "Wheat germ extract poly-Phe cytoplasmic protein synthesis assay", "format": "biochemical", "settings": "poly-U mRNA, compound to 132 μM", "in_short": "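Cytoplasmic poly-Phe synthesis in wheat germ extract programmed with poly-U mRNA, yeast tRNAPhe and [3H]phenylalanine. Levels of mRNA, tRNA, label and Mg++ were optimized for poly-Phe synthesis. Cycloheximide served as reference protein-synthesis inhibitor.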"}, "[5]": {"molecular_target": "T1, human mitochondrial PheRS (hmPheRS) (Homo sapiens, UniProt O95363)", "T1 sequence (O95363 1-451)": "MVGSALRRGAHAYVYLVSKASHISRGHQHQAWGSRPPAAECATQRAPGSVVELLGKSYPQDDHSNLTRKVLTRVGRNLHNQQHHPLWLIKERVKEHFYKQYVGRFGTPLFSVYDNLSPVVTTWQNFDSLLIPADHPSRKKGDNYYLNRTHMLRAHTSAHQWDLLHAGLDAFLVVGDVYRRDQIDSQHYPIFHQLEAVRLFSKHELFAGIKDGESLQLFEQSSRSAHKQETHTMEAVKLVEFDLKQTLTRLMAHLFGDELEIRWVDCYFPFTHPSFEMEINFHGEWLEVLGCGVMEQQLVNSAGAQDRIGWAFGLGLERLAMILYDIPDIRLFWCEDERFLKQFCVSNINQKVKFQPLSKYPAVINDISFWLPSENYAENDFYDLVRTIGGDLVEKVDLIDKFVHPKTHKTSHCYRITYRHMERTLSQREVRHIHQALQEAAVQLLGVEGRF", "assay": "Human mitochondrial PheRS aminoacylation assay", "format": "biochemical", "settings": "132 μM compound; 0.2 μM hmPheRS; average of three assays"}, "[6]": {"tested_on": "E. coli (ATCC 25922)", "assay": "Broth microdilution MIC", "format": "cell-based", "settings": "Escherichia coli, ATCC25922"}, "[7]": {"tested_on": "E. coli tolC", "assay": "Broth microdilution MIC", "format": "cell-based", "settings": "Escherichia coli"}, "[8]": {"tested_on": "E. faecalis (ATCC 29212)", "assay": "Broth microdilution MIC", "format": "cell-based", "settings": "Enterococcus faecalis, ATCC29212"}, "[9]": {"tested_on": "H. influenzae (ATCC 49766)", "assay": "Broth microdilution MIC", "format": "cell-based", "settings": "Haemophilus influenzae, ATCC49766"}, "[10]": {"tested_on": "M. catarrhalis (ATCC 25238)", "assay": "Broth microdilution MIC", "format": "cell-based", "settings": "Moraxella catarrhalis, ATCC25238"}, "[11]": {"tested_on": "P. aeruginosa (ATCC 47085)", "assay": "Broth microdilution MIC", "format": "cell-based", "settings": "Pseudomonas aeruginosa, ATCC47085"}, "[12]": {"tested_on": "P. aeruginosa PAO200 (efflux mutant)", "assay": "Broth microdilution MIC", "format": "cell-based", "settings": "Pseudomonas aeruginosa"}, "[13]": {"tested_on": "P. aeruginosa (hypersensitive)", "assay": "Broth microdilution MIC", "format": "cell-based", "settings": "Pseudomonas aeruginosa, ATCC35151"}, "[14]": {"tested_on": "S. aureus (ATCC 29213)", "assay": "Broth microdilution MIC", "format": "cell-based", "settings": "Staphylococcus aureus, ATCC29213"}, "[15]": {"tested_on": "S. pneumoniae (ATCC 49619)", "assay": "Broth microdilution MIC", "format": "cell-based", "settings": "Streptococcus pneumoniae, ATCC49619"}, "[16]": {"settings": "IC50s at five Phe concentrations 25 to 300 μM, ATP fixed at 2.5 mM"}, "[17]": {"settings": "IC50s at six ATP concentrations 25 to 1000 μM, Phe fixed at 100 μM"}}, "note": "Read-outs that look alike come from different tables or passages of the source."}
{"smiles": "C[C@@H]1C[C@@H]([C@H](O)CC2CC(=O)NC(=O)C2)C(=O)[C@@H](C)C1", "note": "[cycloheximide]", "values": [{"measurement": "inhibition of protein synthesis", "setting": "[1]", "result": "inhibited"}]}
{"smiles": "Cc1cc2c(C(C)C)c(O)c(O)c(C=O)c2c(O)c1-c1c(C)cc2c(C(C)C)c(O)c(O)c(C=O)c2c1O", "note": "[BPP_03B04, gossypol]", "values": [{"measurement": "IC50", "setting": "[2]", "result": 2.3, "unit": "µM"}, {"measurement": "Ki", "setting": "[2]", "result": 0.83, "unit": "µM"}, {"measurement": "mode of action relative to Phe", "setting": "[2]; [16]", "result": "competitive"}, {"measurement": "mode of action relative to ATP", "setting": "[2]; [17]", "result": "uncompetitive"}, {"measurement": "IC50", "setting": "[3]", "result": 4.9, "unit": "µM"}, {"measurement": "Ki", "setting": "[3]", "result": 0.98, "unit": "µM"}, {"measurement": "mode of action relative to Phe", "setting": "[3]; [16]", "result": "competitive"}, {"measurement": "mode of action relative to ATP", "setting": "[3]; [17]", "result": "uncompetitive"}, {"measurement": "inhibition of protein synthesis", "setting": "[4]", "result": "no inhibition"}, {"measurement": "decrease of hmPheRS activity", "setting": "[5]", "result": "approximately 80%"}, {"measurement": "MIC", "setting": "[6]", "result": 128, "unit": "µg/mL"}, {"measurement": "MIC", "setting": "[7]", "result": 128, "unit": "µg/mL"}, {"measurement": "MIC", "setting": "[8]", "result": 32, "unit": "µg/mL"}, {"measurement": "MIC", "setting": "[9]", "result": 16, "unit": "µg/mL"}, {"measurement": "MIC", "setting": "[10]", "result": 32, "unit": "µg/mL"}, {"measurement": "MIC", "setting": "[11]", "result": 16, "unit": "µg/mL"}, {"measurement": "MIC", "setting": "[12]", "result": 16, "unit": "µg/mL"}, {"measurement": "MIC", "setting": "[13]", "result": 16, "unit": "µg/mL"}, {"measurement": "MIC", "setting": "[14]", "result": 16, "unit": "µg/mL"}, {"measurement": "MIC", "setting": "[15]", "result": 32, "unit": "µg/mL"}]}
